Results: the RNAGym collection of RNA variant scans (doi:10.1126/science.aae0568)
Fewer inactive variants are shown than the library holds.

B1: tRNA (parent)
chain: GUUCCGUUGGCGUAAUGGUAACGCGUCUCCCUCCUAAGGAGAAGACUGCGGGUUCGAGUCCCGUACGGAACG

Variants of: B1
Test: yeast fitness relative to wild type (ratio to wild type); higher = fitter; tRNA-Arg(CCU), competitive growth, 37 C, YPD
Method in brief: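 The tRNA-Arg(CCU) gene variants were made by chemical synthesis with a 3% per-site mutation rate at 69 sites and inserted at the native genomic locus of Saccharomyces cerevisiae. After pooling, the strains were competed in YPD at 37°C for 24 hours in six parallel replicates. Gene amplicons from the start population and each end population were read by 100-nucleotide paired-end sequencing, and Darwinian fitness relative to wild type was taken from genotype frequency changes. Genotypes needed ≥ 100 starting reads, and estimates < 0.5 were set to 0.5.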

Variant	yeast fitness
C4G A20G C27G C29G C55A A57U A69U	0.629
C4A A14U A20C U28G	0.588
U7A G10A A15U A43G G50A	0.53
G10A A45C	0.66
U19G U47G G58C	≤ 0.5
G9A A14U C29G C34A	0.55
G17A A42G A70C	≤ 0.5
C4U C31A	0.827
U2C A40G A43U A45C	≤ 0.5
U3A C30U G52A	≤ 0.5
U8C C27G A57C	0.586
A15C C24A U32A C55U	≤ 0.5
G6A A42C C62A	0.97
A45C C66U	0.786
C27U C33G C34G G44A G50A G52A G56A	≤ 0.5
C5U U28A G41A A70U	≤ 0.5
C4G C46G	0.854
U7G A20G	0.872
C34G A70U	0.597
A21U C27G C33U C34A C61U	≤ 0.5
G18C G56C	0.524
C5G C11U C30U A36C G58A G67C	≤ 0.5
C11G A21U C31G	≤ 0.5
G25C G39C	0.685

Variant	yeast fitness
C5U U13G A15C	0.509
A15U G38C G39A A43C	≤ 0.5
A20U C29A C30A U53G C62A	0.545
G18A C30A G58A G68U	≤ 0.5
C30G A37U G38A A57C A65C	≤ 0.5
G38A U53A	0.587
G38A U53C	0.799
U26G U35A G41A C46U G68A	≤ 0.5
C29G C33G A43U	≤ 0.5
C29A A36G A45C G56A	≤ 0.5
U28A G58C G68C	≤ 0.5
G18C C33A G39C G41C G44C	≤ 0.5
G38C A40U A42G G51A C60U G68A	≤ 0.5
C5U U32C A37C C60U G67A	0.572
U3C C62U U64A	≤ 0.5
C11U G48A G67C	0.731
C5A C22U G39A C61U	0.503
G23C C31U C49U	0.58
A20G C27A	0.933
A14G A42U C55U U59C G63A A65C	≤ 0.5
U3C A14C A45C	≤ 0.5
A21U G56A G67U A69C	≤ 0.5
A15G G41A U53G	≤ 0.5
C22G G44C C60U	0.762

Variant	yeast fitness
C4G C24U C62A C66U	≤ 0.5
C24A C27A U28A C49U C55A	≤ 0.5
U7G A36G A45U	≤ 0.5
U13G A45U	0.964
A14C A45U	0.717
U13C C29G A36U G41C A45C C49U U54C C61U	≤ 0.5
C34A G52A	0.741
U35C A42G C55A	≤ 0.5
U7A C31G U64A C66U G68C A69G	≤ 0.5
C11U A57G	0.816
U3A A37C	0.796
A14C C29U G52A C55G	≤ 0.5
A15U U32G G44A G52A C61U A69C	≤ 0.5
C5G C11A C29G C33U G50A	≤ 0.5
A20G A36U A57C	≤ 0.5
C11U G25A A43G G51C C55G	0.695
C29G G58C A65C	≤ 0.5
C24U U26C	0.986
C5U C34G A45C C66G	≤ 0.5
A21C U26G U35A A40U	≤ 0.5
U28G G51C U64A C66U A69C	0.583
U8C A40U A45G	0.527
C34U U47A A70U	0.534
C4U C66G A70U	0.608

Variant	yeast fitness
G6C U53C C62U C66U	≤ 0.5
A42U G58U G68C	≤ 0.5
C27G G48C G52C C62G	≤ 0.5
U2A C30U G44C G51A C61U	≤ 0.5
G25A C30U U54A	0.533
C24U C46G C49A C61U	≤ 0.5
A14G C31G A45U C62U	0.669
C4G A20U G25A	≤ 0.5
C30U A42G C62A	≤ 0.5
C31A G39A A43C U53A C66A	≤ 0.5
C22G C29U C31A	≤ 0.5
A14U U16G U19A A42G C61G	0.535
U2A A14C A20G A36G C55U G68C	0.595
C11U A20C	0.777
A21U G38A	0.682
A20G C60U C66U	≤ 0.5
U8C A14G G23A	≤ 0.5
C5A C22G U47C	≤ 0.5
U28G G38C A43G U59C C60G	≤ 0.5
C49A G63U U64C	≤ 0.5
G12C U35A G41C	≤ 0.5
G68A	0.963
A15G C24G U32A G41A	≤ 0.5
G6A G50A G56U G58A	≤ 0.5

Variant	yeast fitness
C27G C31G A69U	≤ 0.5
A15C A20G G51A	≤ 0.5
G10A C61A	≤ 0.5
A21C G23A C24U C31U C49U	≤ 0.5
C11A C29U A43C	0.599
G6A U7C G41A A42C G50C A70G	0.593
U8C G17C C22U C34A	≤ 0.5
A45C U47A U53C	≤ 0.5
A15G G18A A45C	0.57
U19G C66U	0.831
U2A A57C	0.607
C22G C31G C61A	≤ 0.5
C11G A14U G17A C61G C62G	≤ 0.5
G51A C61A C66A	≤ 0.5
G23C C62A	0.541
U16C G48C C49U A65C A70C	≤ 0.5
C5G U13C A43C	≤ 0.5
U16A G68A	1.08
G6A C60G G67A	0.53
G6A C11A A36C C61G C62A A69C	≤ 0.5
A42C U47C	1.09
A40C G41A	0.978
C22G A69U	0.903
C30A A57U C61A A69G	≤ 0.5

Variant	yeast fitness
C24U C34G G51A	0.663
U7G C61U G63A C66A	≤ 0.5
U35G A45C G56C	≤ 0.5
G38A C60U G67C	≤ 0.5
G9C C31A C49G	0.574
G18A C33U U53A C55A	0.523
C11U G18C G23C A57C	≤ 0.5
G38C G68C	0.819
A15G C24G A37G	≤ 0.5
U3C C5G G38A A65G C66G	≤ 0.5
C24G C34A U35A C46U G48A C60G C66U	0.558
U8G A20C C49G G50A G56C	≤ 0.5
C5G G48A C49G	0.658
G9A C62A	0.842
A14G G17A A37U C62G	≤ 0.5
C5A G23A C46U G50C C61A A70C	≤ 0.5
C4G U32G C62U G67U	≤ 0.5
U8G G9A U19G U53C C60A	≤ 0.5
G23A C29G A65G	≤ 0.5
G9A A14G A37G	0.624
U35A C46A C49G G52A C60U A69G	≤ 0.5
U13A C60U A69U	0.62
C22A C24G A36G G39C C66U	≤ 0.5
C27A A37U C60U G63A	0.707

Variant	yeast fitness
C22U A36G	0.948
C5A G50A	0.87
C31A C33G A42C G48A U54A A69C	≤ 0.5
A15U G50C U54C	≤ 0.5
U7C U13C C24U C49U	≤ 0.5
C22G C61G C62U	≤ 0.5
C4A A21U C46A	0.58
C5G U35G A37G	0.536
U2C C4A	0.877
C55G C60G C66U	≤ 0.5
C27G A37G G38A	≤ 0.5
G10C G48A U54A A69C	≤ 0.5
A37U A45C G52C	≤ 0.5
A43G G51A C61U C62G	≤ 0.5
A15C C60G	0.612
U32C G41C G58U	0.533
C5U U16A G23A C49U	≤ 0.5
C24G C30A A40C A57G C61U	≤ 0.5
U8G C27U C30A A43C C60U	≤ 0.5
A40C A57G	0.813
C55A A70C	0.807
C34G A42U C61U	≤ 0.5
G10C A14U G56A	≤ 0.5
